Tested on: Clostridium botulinum
Assay: Zinc chelating activity mediated inhibition of Clostridium botulinum BoNT/A LC activity at 15 uM using SNAPtide as substrate measured for 10 mins by FRET assay relative to control
Procedure, shortened: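 Recombinant BoNT/A light chain at 20 nM, 8 μM SNAPtide FRET substrate, each dipeptide tested at 15 μM. Reactions were run in triplicate, and percent inhibition is the mean of the three.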

Compound	inhibition
CCOc1ccc(S(=O)(=O)N[C@@H](Cc2ccccc2)C(=O)N[C@H](C(=O)NO)[C@@H](C)CC)cc1OCC	22%
CC[C@H](C)[C@H](NC(=O)C(C)(C)NS(=O)(=O)c1ccc(-c2ccc(Cl)cc2)cc1)C(=O)NO	84%
CC[C@H](C)[C@H](NC(=O)[C@H](NS(=O)(=O)c1ccc(-c2ccc(Cl)cc2)cc1)[C@@H](C)CC)C(=O)NO	69%
CC[C@H](C)[C@H](NC(=O)[C@H](Cc1ccccc1)NS(=O)(=O)c1ccc(C2CCCCC2)cc1)C(=O)NO	57%
CC[C@H](C)[C@H](NC(=O)[C@H](C)NS(=O)(=O)c1ccc(-c2ccc(Cl)cc2)cc1)C(=O)NO	31%
CC[C@H](C)[C@H](NC(=O)[C@H](Cc1ccccc1)NS(=O)(=O)c1ccc(Br)cc1)C(=O)NO	87%
CC[C@H](C)[C@H](NC(=O)[C@@H](Cc1ccccc1)NS(=O)(=O)c1ccc(-c2ccc(Cl)cc2)cc1)C(=O)NO	41%
CC[C@H](C)[C@H](NC(=O)[C@H](Cc1ccccc1)NS(=O)(=O)c1cccc(Cl)c1)C(=O)NO	79%
CC[C@H](C)[C@H](NS(=O)(=O)c1ccc(-c2ccc(Cl)cc2)cc1)C(=O)N[C@@H](Cc1ccccc1)C(=O)NO	44%
CC[C@H](C)[C@H](NC(=O)[C@@H](NS(=O)(=O)c1ccc(-c2ccc(Cl)cc2)cc1)[C@@H](C)CC)C(=O)NO	85%
CC[C@H](C)[C@H](NS(=O)(=O)c1ccc(-c2ccc(Cl)cc2)cc1)C(=O)NCCC(=O)NO	62%
CC[C@H](C)[C@H](NC(=O)[C@H](Cc1ccccc1)NS(=O)(=O)c1cc(Cl)cc(Cl)c1)C(=O)NO	100%
CC[C@H](C)[C@H](NC(=O)[C@H](Cc1ccccc1)NS(=O)(=O)c1c(Cl)cccc1Cl)C(=O)NO	83%
CC[C@H](C)[C@H](NC(=O)[C@H](Cc1ccccc1)NS(=O)(=O)c1ccccc1)C(=O)NO	52%
CC[C@H](C)[C@H](NS(=O)(=O)c1ccc(-c2ccc(Cl)cc2)cc1)C(=O)NC(C)(C)C(=O)NO	11%
CC[C@H](C)[C@H](NS(=O)(=O)c1ccc(-c2ccc(Cl)cc2)cc1)C(=O)NCC(=O)NO	18%
CC[C@H](C)[C@H](NC(=O)[C@H](Cc1ccccc1)NS(=O)(=O)c1ccc(Cl)cc1)C(=O)NO	77%
CC[C@H](C)[C@H](NC(=O)[C@H](CC(C)C)NS(=O)(=O)c1ccc(-c2ccc(Cl)cc2)cc1)C(=O)NO	100%
CC[C@H](C)[C@H](NC(=O)[C@H](Cc1ccccc1)NS(=O)(=O)c1cccc(C(C)(C)C)c1)C(=O)NO	93%
CC[C@H](C)[C@@H](NC(=O)[C@@H](Cc1ccccc1)NS(=O)(=O)c1ccc(-c2ccc(Cl)cc2)cc1)C(=O)NO	63%
CC[C@H](C)[C@H](NS(=O)(=O)c1ccc(-c2ccc(Cl)cc2)cc1)C(=O)N[C@@H](C)C(=O)NO	55%
CC[C@H](C)[C@@H](NC(=O)[C@H](NS(=O)(=O)c1ccc(-c2ccc(Cl)cc2)cc1)[C@@H](C)CC)C(=O)NO	48%
CC[C@H](C)[C@H](NC(=O)[C@H](Cc1ccccc1)NS(=O)(=O)c1ccc(-c2ccccc2)cc1)C(=O)NO	77%
CC[C@H](C)[C@H](NS(=O)(=O)c1ccc(-c2ccc(Cl)cc2)cc1)C(=O)N[C@@H](C(=O)NO)[C@@H](C)CC	57%
CC[C@H](C)[C@H](NC(=O)[C@H](Cc1ccccc1)NS(=O)(=O)c1ccc(-c2ccc(Cl)cc2)cc1)C(=O)NO	100%
CC[C@H](C)[C@@H](NS(=O)(=O)c1ccc(-c2ccc(Cl)cc2)cc1)C(=O)N[C@@H](Cc1ccccc1)C(=O)NO	62%

Tested on: not listed separately
Assay: Zinc chelating activity mediated inhibition of Clostridium botulinum BoNT/A LC activity using SNAPtide as substrate measured for 10 mins by FRET assay
Procedure, shortened: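 BoNT/A light chain at 20 nM was incubated with 8 μM SNAPtide substrate across a range of dipeptide concentrations. IC50 values were derived from the concentration series.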

Compound	IC50
CCC[C@H](NC(=O)[C@@H](NS(=O)(=O)c1cc(Cl)cc(Cl)c1)[C@@H](C)CC)C(=O)NO	89 nM
CC[C@H](C)[C@H](NS(=O)(=O)c1cc(Cl)cc(Cl)c1)C(=O)N[C@@H](CC(C)C)C(=O)NO	150 nM
CC[C@H](C)[C@H](NC(=O)[C@H](Cc1ccccc1)NS(=O)(=O)c1cc(Cl)cc(Cl)c1)C(=O)NO	150 nM
CC[C@H](C)[C@H](NC(=O)[C@@H](NS(=O)(=O)c1cc(Cl)cc(Cl)c1)C(C)C)C(=O)NO	69 nM
CC(C)[C@H](NC(=O)[C@H](Cc1ccccc1)NS(=O)(=O)c1cc(Cl)cc(Cl)c1)C(=O)NO	21 nM
CCC[C@H](NC(=O)[C@@H](NS(=O)(=O)c1ccc(-c2ccc(Cl)cc2)cc1)[C@@H](C)CC)C(=O)NO	1000 nM
CCC[C@H](NC(=O)[C@H](Cc1ccccc1)NS(=O)(=O)c1cc(Cl)cc(Cl)c1)C(=O)NO	43 nM
CC[C@H](C)[C@H](NC(=O)[C@@H](NS(=O)(=O)c1ccc(-c2ccc(Cl)cc2)cc1)C(C)C)C(=O)NO	2900 nM
CC[C@H](C)[C@H](NC(=O)[C@H](Cc1ccccc1)NS(=O)(=O)c1ccc(-c2ccc(Cl)cc2)cc1)C(=O)NO	2400 nM
